From ChEMBL document CHEMBL3808334, “Synthesis and in vitro evaluation of novel triazine analogues as anticancer agents and their interaction studies with bovine serum albumin” (Eur J Med Chem, 2016)

Assays:
[1] = Growth inhibition of human OVCAR5 cells assessed as cell growth at 10^-5 M incubated for 48 hrs by sulforhodamine B assay; assay type: functional; conditions: OVCAR-5, 48 h, read-out: Activity
K562 = test: Growth inhibition of human K562 cells assessed as cell growth at 10^-6 M incubated for 48 hrs by sulforhodamine B assay; assay type: functional; conditions: K562, 48 h, read-out: Activity
[2] = Growth inhibition of human HOP62 cells assessed as cell growth at 10 uM incubated for 48 hrs by sulforhodamine B assay; assay type: functional; conditions: HOP-62, 48 h, read-out: Activity
HT-29 = test: Growth inhibition of human HT-29 cells assessed as cell growth at 10^-8 M incubated for 48 hrs by sulforhodamine B assay; assay type: functional; conditions: HT-29, 48 h, read-out: Activity
[3] = Growth inhibition of human SNB19 cells incubated for 48 hrs by sulforhodamine B assay; assay type: functional; conditions: SNB-19, 48 h
Outline: (§1)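 Cells were plated at 5,000–40,000 per well according to doubling time and preincubated 24 h at 37 °C in 5% CO2; time-zero plates were then TCA-fixed. Five concentrations (10-fold or ½-log dilutions, DMSO stock) were incubated 48 h. Cells were TCA-fixed, stained with 0.4% SRB and read at 515 nm. GI50 was taken where [(Ti−Tz)/(C−Tz)]×100 = 50.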

[4] = Growth inhibition of human MOLT4 cells assessed as cell growth at 10^-4 M incubated for 48 hrs by sulforhodamine B assay; assay type: functional; conditions: MOLT-4, 48 h, read-out: Activity
NCI-H522 = test: Growth inhibition of human NCI-H522 cells assessed as cell growth at 10^-4 M incubated for 48 hrs by sulforhodamine B assay; assay type: functional; conditions: NCI-H522, 48 h, read-out: Activity
Albumin = Albumin (Bos taurus, UniProt P02769); test: Binding affinity to bovine serum albumin assessed as binding constant in absorption spectra by Benesie-Hildebrand plot analysis; assay type: ADME; conditions: cattle, isolated protein
Sequence of Albumin (P02769 whole entry): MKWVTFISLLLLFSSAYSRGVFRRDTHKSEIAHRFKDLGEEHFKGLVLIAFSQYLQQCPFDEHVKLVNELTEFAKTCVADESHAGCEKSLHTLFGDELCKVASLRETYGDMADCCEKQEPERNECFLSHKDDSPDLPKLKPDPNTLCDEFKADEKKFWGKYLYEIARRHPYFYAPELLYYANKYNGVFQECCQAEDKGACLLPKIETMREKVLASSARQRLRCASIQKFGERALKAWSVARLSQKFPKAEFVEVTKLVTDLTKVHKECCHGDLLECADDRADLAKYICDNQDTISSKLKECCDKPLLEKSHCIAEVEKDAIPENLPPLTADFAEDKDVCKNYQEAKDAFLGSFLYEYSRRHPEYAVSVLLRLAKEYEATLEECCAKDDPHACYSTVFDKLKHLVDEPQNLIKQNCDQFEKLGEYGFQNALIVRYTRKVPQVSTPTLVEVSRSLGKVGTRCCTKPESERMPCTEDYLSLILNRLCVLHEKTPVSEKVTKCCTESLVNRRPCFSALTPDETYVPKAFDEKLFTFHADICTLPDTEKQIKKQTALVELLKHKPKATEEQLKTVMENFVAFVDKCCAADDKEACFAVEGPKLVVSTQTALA
Outline: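 BSA, 10 µM, in 0.1 M phosphate buffer pH 7.4, titrated with compound (0–20 µM per the figure; diluted from 10⁻³ mol L⁻¹ DMSO stocks). Run at 300 K in a 1 cm quartz cell. UV spectra taken 200–800 nm after 5 min equilibration; fluorescence excited at 280 nm, emission 351 nm, slit 10 nm. K is the intercept/slope ratio of a linear fit of 1/(A₀−A) or 1/(F₀−F) vs 1/[compound].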

[5] = Growth inhibition of human SW620 cells assessed as cell growth at 10^-4 M incubated for 48 hrs by sulforhodamine B assay; assay type: functional; conditions: SW-620, 48 h, read-out: Activity
[6] = Growth inhibition of human LOXIMVI cells incubated for 48 hrs by sulforhodamine B assay; assay type: functional; conditions: LOX IMVI; outline: as §1
[7] = Growth inhibition of human HOP92 cells assessed as cell growth at 10^-6 M incubated for 48 hrs by sulforhodamine B assay; assay type: functional; conditions: HOP-92, 48 h, read-out: Activity
KM12 = test: Growth inhibition of human KM12 cells assessed as cell growth at 10^-4 M incubated for 48 hrs by sulforhodamine B assay; assay type: functional; conditions: KM12, 48 h, read-out: Activity
MDA-MB-468 = test: Growth inhibition of human MDA-MB-468 cells assessed as cell growth at 10 uM incubated for 48 hrs by sulforhodamine B assay; assay type: functional; conditions: MDA-MB-468, 48 h, read-out: Activity
EKVX = test: Growth inhibition of human EKVX cells assessed as cell growth at 10^-4 M incubated for 48 hrs by sulforhodamine B assay; assay type: functional; conditions: read-out: Activity
Outline: (§2)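 Cells seeded at 5,000–40,000/well according to doubling time and preincubated 24 h at 37 °C, 5% CO2. Time-zero plates were TCA-fixed. DMSO concentrate was diluted in medium with 50 µg/ml gentamicin to give five concentrations (10-fold or ½ log steps), then exposed 48 h. Cells were TCA-fixed, stained with 0.4% SRB and read at 515 nm. Percent growth was taken against time-zero and control; GI50, TGI and LC50 derived.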

[8] = Growth inhibition of human HCC2998 cells incubated for 48 hrs by sulforhodamine B assay; assay type: functional; conditions: HCC 2998, 48 h; outline: as §2
[9] = Growth inhibition of human IGROV1 cells assessed as cell growth at 10 uM incubated for 48 hrs by sulforhodamine B assay; assay type: functional; conditions: IGROV-1, 48 h, read-out: Activity
A498 = test: Growth inhibition of human A498 cells assessed as cell growth at 10^-8 M incubated for 48 hrs by sulforhodamine B assay; assay type: functional; conditions: A498, 48 h, read-out: Activity
Outline: (§3)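 Five-dose assay: five concentrations from 10-fold or ½-log serial dilutions. Cells are plated at 5,000–40,000 per well according to doubling time, grown 24 h, then exposed 48 h at 37 °C, 5% CO₂. Fixed with cold 50% TCA (final addition) for 60 min at 4 °C and stained with 0.4% SRB in 1% acetic acid. Bound dye is solubilized in 10 mM Tris base and read at 515 nm. GI₅₀ is where [(Ti−Tz)/(C−Tz)]×100 = 50, with a time-zero plate as Tz.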

[10] = Growth inhibition of human OVCAR4 cells assessed as cell growth at 10^-6 M incubated for 48 hrs by sulforhodamine B assay; assay type: functional; conditions: OVCAR-4, 48 h, read-out: Activity
CCRF-CEM = test: Growth inhibition of human CCRF-CEM cells assessed as cell growth at 10^-7 M incubated for 48 hrs by sulforhodamine B assay; assay type: functional; conditions: read-out: Activity
Outline: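 Leukemia line in the five-dose format: five concentrations from 10-fold or ½-log serial dilutions. Plated at 5,000–40,000 cells per well, preincubated 24 h, then compound added for 48 h at 37 °C, 5% CO₂. Sulforhodamine B absorbance read at 515 nm. Growth is computed against time-zero (Tz) and control (C) readings; GI₅₀ is where [(Ti−Tz)/(C−Tz)]×100 = 50.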

[11] = Growth inhibition of human HL-60(TB) cells assessed as cell growth at 10^-5 M incubated for 48 hrs by sulforhodamine B assay; assay type: functional; conditions: HL-60, 48 h, read-out: Activity
Outline: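 Cells plated at 5,000–40,000/well according to doubling time and preincubated 24 h at 37 °C, 5% CO₂, with time-zero plates TCA-fixed. Drugs were kept as DMSO concentrates at 400× the top concentration and diluted in medium with 50 µg/ml gentamicin. Five 10-fold or ½-log dilutions were run for 48 h, followed by SRB staining and A515. Percent growth = (Ti−Tz)/(C−Tz)×100, or (Ti−Tz)/Tz×100 when Ti<Tz.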

ACHN = test: Growth inhibition of human ACHN cells assessed as cell growth at 10^-5 M incubated for 48 hrs by sulforhodamine B assay; assay type: functional; conditions: read-out: Activity; outline: as §3
[12] = read-out: LC50 (the source's name)
[13] = read-out: pLC50 (the source's name) (converted)

SMILES | growth at 10 µM [1] [%] | growth at 1 µM (K562) [%] | growth at 10 µM [2] [%] | growth at 0.01 µM (HT-29) [%] | GI50 ([3]; read-out: GI50) [µM] | GI50 ([3]; read-out: pGI50 (converted)) [µM] | growth at 100 µM [4] [%] | growth at 100 µM (NCI-H522) [%] | K (Albumin) | growth at 100 µM [5] [%] | GI50 ([6]; read-out: GI50) [µM] | GI50 ([6]; read-out: pGI50 (converted)) [µM] | growth at 1 µM [7] [%] | growth at 100 µM (KM12) [%] | growth at 10 µM (MDA-MB-468) [%] | growth at 100 µM (EKVX) [%] | GI50 ([8]; read-out: GI50) [µM] | GI50 ([8]; read-out: pGI50 (converted)) [µM] | growth at 10 µM [9] [%] | growth at 0.01 µM (A498) [%] | also measured
c1ccc(-c2nc(Nc3ccc(-c4nc5ccccc5[nH]4)cc3)nc(N3CCOCC3)n2)cc1 | -73 | -2 | -64.5 | 105 | 1.96 | 1.95 | -52 | -74 | 1.2 ×10⁵ /M | -84 | 0.489 | 0.49 | 70 | -86 | -62.7 | -66 | 1.9 | 1.91 | -38.1 | 86 | TGI ([3]; read-out: TGI): 4.32 µM; TGI ([3]; read-out: pTGI (converted)): 4.37 µM; TGI ([6]; read-out: TGI): 2.12 µM; TGI ([6]; read-out: pTGI (converted)): 2.14 µM; TGI ([8]; read-out: TGI): 3.99 µM; TGI ([8]; read-out: pTGI (converted)): 3.98 µM; growth at 1 µM [10]: 93%; growth at 0.1 µM (CCRF-CEM): 99%; growth at 10 µM [11]: -44%; growth at 10 µM (ACHN): -82%
Fc1ccc(-c2nc(Nc3ccc(-c4nc5ccccc5[nH]4)cc3)nc(N3CCOCC3)n2)cc1 | -5 | 101 | -27.3 | 100 | 3.49 | 3.47 | -33 | -31 | 1 ×10⁵ /M | -44 | 1.78 | 1.78 | 90 | -37 | -1.23 | 3 | 3.09 | 3.09 | 33.7 | 100 | CC50 [3, 12]: > 100 µM; TGI ([3]; read-out: TGI): > 100 µM; CC50 [3, 13]: > 100 µM; TGI ([3]; read-out: pTGI (converted)): > 100 µM; TGI ([6]; read-out: TGI): 3.59 µM; TGI ([6]; read-out: pTGI (converted)): 3.63 µM; CC50 [8, 12]: > 100 µM; TGI ([8]; read-out: TGI): > 100 µM; CC50 [8, 13]: > 100 µM; TGI ([8]; read-out: pTGI (converted)): > 100 µM; growth at 1 µM [10]: 96%; growth at 0.1 µM (CCRF-CEM): 104%; growth at 10 µM [11]: -27%; growth at 10 µM (ACHN): 3%
Clc1ccc(-c2nc(Nc3ccc(-c4nc5ccccc5[nH]4)cc3)nc(N3CCOCC3)n2)cc1 | -79 | -63 | -73.9 | 104 | 0.379 | 0.38 | -41 | -41 | 1 ×10⁵ /M | -63 | 0.189 | 0.191 | 68 | -67 | -84 | -15 | 0.358 | 0.355 | -71.2 | 94 | growth at 1 µM [10]: 52%; growth at 0.1 µM (CCRF-CEM): 99%; growth at 10 µM [11]: -71%; growth at 10 µM (ACHN): -87%
c1ccc2[nH]c(-c3ccc(Nc4nc(N5CCCCC5)nc(N5CCOCC5)n4)cc3)nc2c1 | 16 | 109 | -45.2 | 105 | 3.73 | 3.72 | -34 | -29 | 9.7 ×10⁴ /M | -53 | 1.75 | 1.74 | 95 | -40 | -3.66 | 1 | 3.74 | 3.72 | 51.3 | 92 | CC50 [3, 12]: > 100 µM; TGI ([3]; read-out: TGI): 81.9 µM; CC50 [3, 13]: > 100 µM; TGI ([3]; read-out: pTGI (converted)): 81.3 µM; CC50 [6, 12]: 7.31 µM; TGI ([6]; read-out: TGI): 3.58 µM; CC50 [6, 13]: 7.24 µM; TGI ([6]; read-out: pTGI (converted)): 3.55 µM; CC50 [8, 12]: > 100 µM; TGI ([8]; read-out: TGI): > 100 µM; CC50 [8, 13]: > 100 µM; TGI ([8]; read-out: pTGI (converted)): > 100 µM; growth at 1 µM [10]: 93%; growth at 0.1 µM (CCRF-CEM): 96%; growth at 10 µM [11]: -31%; growth at 10 µM (ACHN): 9%
